As a reminder, the MIC is the smallest concentration in the dilution series that meets the test's criterion for growth inhibition. For orientation: IC50 means the concentration at which inhibition is half-maximal.

Data set [1] deals with Staphylococcus aureus. Nature of the data set: Antibacterial activity against drug sensitive Staphylococcus aureus RN4220 assessed as reduction in bacterial growth by broth microdilution method. The class given is functional. The essentials: (§1)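 MICs were determined by standard twofold serial broth microdilution in lysogeny broth (LB) medium.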
On the technique in general: Dilution methods test growth across graded concentrations, often in twofold steps.

The subject of another data set is Pseudomonas aeruginosa. Nature of the data set: Antibacterial activity against drug sensitive Pseudomonas aeruginosa PAO1 assessed as reduction in bacterial growth by broth microdilution method. The class given is functional. In outline:
as §1

A further data set relates to Enterococcus. Description: Antibacterial activity against vancomycin-resistant Enterococcus assessed as reduction in bacterial growth by broth microdilution method. The data set is classed as functional. The essentials: (§2)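 Twofold serial dilution (microdilution) MIC in lysogeny broth (LB) medium against drug-resistant strains: MRSA USA300, vancomycin-resistant Enterococci, Klebsiella pneumoniae.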

The next data set deals with Klebsiella pneumoniae. Nature of the data set: Antibacterial activity against drug-resistant Klebsiella pneumoniae assessed as reduction in bacterial growth by broth microdilution method. The data set is classed as functional. The essentials: as §2
Data set [2] relates to Escherichia coli. Description: Antibacterial activity against Escherichia coli measured for 15 days. The data set is classed as functional, organism-based. The settings on record: time 15.0 day. In outline:
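E. coli was serially subcultured in fresh medium, starting from the initial MIC. The MIC was redetermined every 24 h. A reference antibiotic was tested in parallel by twofold dilution. The regimen ran for 24 days in total.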

For another data set, the system named is MCF7. Nature of the data set: Cytotoxicity against human MCF7 cells assessed as inhibition of cell growth incubated for 24 hrs by MTT assay. To be noted: MCF7, 24 h. The class given is functional, cell-based. The essentials: (§3)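 MTT assay with 24 h exposure of cells to the samples. IC50 is the concentration giving 50% growth inhibition, reported as mean ± S.D. of three independent experiments.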

The nature of data set [3]: Cytotoxicity against human HEK293 cells assessed as inhibition of cell growth incubated for 24 hrs by MTT assay. The class given is toxicity, cell-based. The essentials:
as §3

Data set [4] relates to Staphylococcus aureus. Nature of the data set: Antibiofilm activity against Methicillin-resistant Staphylococcus aureus assessed as reduction in number of viable cells at 3 times MIC incubated for 24 hrs. The class given is functional, organism-based. In outline: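 Biofilm eradication: mid-log MRSA at 2 × 10^6 CFU mL-1 grown 48 h to form biofilms, then washed with PBS. Biofilms exposed to compound at MIC, 2× or 3× MIC for 24 h; medium-only control. Biofilms dispersed with trypsin–EDTA, serial 10-fold dilutions plated, colonies counted after 24 h, expressed as log10 CFU mL-1.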

In data set [5] the test system is Escherichia coli. Description: Antibiofilm activity against Escherichia coli assessed as reduction in number of viable cells at 2 times MIC incubated for 24 hrs. The data set is classed as functional, organism-based. The essentials: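 E. coli was grown to mid-log phase and adjusted to 2 × 10^6 CFU mL−1. Biofilms were grown for 48 h, then the spent medium was removed and loose cells were washed off with PBS. Compound was added at MIC, 2× MIC or 4× MIC for 24 h, with a sterile-medium control. Biofilms were dispersed with trypsin–EDTA, 10-fold dilutions were plated, and colonies were counted after 24 h as log10 CFU mL−1.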

In data set [6] the test system is Escherichia coli. Description: Antibiofilm activity against Escherichia coli assessed as reduction in number of viable cells at 8 times MIC incubated for 24 hrs. The class given is functional, organism-based.
The test system of data set [7] is Staphylococcus aureus. Description: Antibacterial activity against methicillin-resistant Staphylococcus aureus assessed as increase in number of bacteria at 2 times MIC measured at 3 hrs. The data set is classed as functional, organism-based. The essentials: (§4)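 Cells washed three times in sterile saline by centrifugation, moved to fresh TSB at 37 °C. Viable counts plated on TSB agar at 2–17 h. PCE = t − c, the time for a 1-log rise in treated versus control. Run twice.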

The test system of data set [8] is Staphylococcus aureus. Nature of the data set: Antibacterial activity against methicillin-resistant Staphylococcus aureus assessed as increase in number of bacteria at 3 times MIC measured up to 5 hrs. The data set is classed as functional, organism-based. In outline:
as §4

For data set [9], the system named is Cell membrane. Description: Induction of cell membrane integrity in methicillin-resistant Staphylococcus aureus assessed as increase in K+ efflux at 3 times MIC by absorption spectrophotometric analysis. The data set is classed as subcellular. The essentials: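 K+ leakage: mid-log MRSA (6 h) resuspended in 10 mM HEPES (pH 7.3)/5 mM glucose at ~2 × 10^6 CFU mL-1. Incubated with compound at 3× MIC at 37 °C for various times, PBS control. Supernatant K+ measured by atomic absorption spectrophotometry. Duplicate.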

Data set [10] has as its system Cell membrane. Description: Induction of cell membrane integrity in Escherichia coli assessed as increase in K+ efflux at 3 times MIC by absorption spectrophotometric analysis. The class given is subcellular. The essentials: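 Mid-log E. coli (6 h culture) was suspended to about 2 × 10^6 CFU mL−1 in 10 mM HEPES pH 7.3 plus 5 mM glucose (1:1). Cells were incubated with 3× MIC at 37 °C for various times, with a PBS control. Supernatant K+ was measured by atomic absorption spectrophotometry. Run in duplicate.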

Data set [11] relates to Cell membrane. Nature of the data set: Induction of cell membrane depolarization in methicillin-resistant Staphylococcus aureus assessed as increase in fluorescence intensity at 3 times of MIC measured up to 15 hrs by DiSC3-5 dye based fluorescence analysis. The data set is classed as subcellular. In outline:
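Membrane potential assay. Mid-log MRSA (6 h growth) pelleted and resuspended in 100 mM KCl, 5 mM HEPES (pH 7.3) and 5 mM glucose (1:1:1). Mixed with DiSC3(5) at 8 μM final and preincubated 40 min at 37 °C. Compound added at 3× MIC, water control. Fluorescence read at ex 622 / em 670 nm.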

In data set [12] the test system is Cell membrane. Nature of the data set: Induction of cell membrane depolarization in Escherichia coli assessed as increase in fluorescence intensity at 3 times of MIC measured up to 15 hrs by DiSC3-5 dye based fluorescence analysis. The class given is subcellular. The essentials: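 Mid-log E. coli (6 h culture) was resuspended in 100 mM KCl, 5 mM HEPES pH 7.3 and 5 mM glucose (1:1:1). Cells were loaded with DiSC3(5) at 8 μM final for 80 min at 37 °C, then exposed to 3× MIC. Fluorescence was read at ex 622 nm / em 670 nm, with a water control.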

The structures appear in SMILES notation. Values after ≈ are worked out from the molar mass of the structure shown. Active and inactive are the calls of the source.

For `CC(C)(C)c1ccc(CCNc2nc3ccccc3nc2N)cc1`, the MIC in the data set with Staphylococcus aureus [1] is 4 µg/mL (≈ 12.5 µM); in the data set on Pseudomonas aeruginosa, 64 µg/mL (≈ 200 µM); with Enterococcus it was over 128 µg/mL; with Klebsiella pneumoniae, 128 µg/mL (≈ 399 µM). Besides, the outcome in the data set with Escherichia coli [2], with Staphylococcus aureus [4], in the data set with Escherichia coli [5], with Escherichia coli [6], with Staphylococcus aureus [7] and in the data set with Staphylococcus aureus [8] was Active. In addition, the outcome with Cell membrane [9], in the data set on Cell membrane [10], with Cell membrane [11] and in the data set with Cell membrane [12] was Active. Moreover, the 50% inhibitory concentration (IC50) in the data set on MCF7 came out at 72.5 µg/mL (≈ 226 µM). Also, the IC50 at 24 h in data set [3] was determined as 129 µg/mL (≈ 403 µM).

For the origin of these results see ChEMBL document CHEMBL6177922, “Antibacterial activity of the structurally novel C-2 amine-substituted analogues based on quinoxaline” (RSC Med Chem, 2025).
